# GASC1 inh – inhibitors of human demethylase GASC-1 KDM4C; Q9H3R0; GST-KDM4C 2-372, H3K9me3 peptide, LANCE TR-FRET; inhibition, % at 12.5 µM; 0.15% of 96,000 active; AID 720574;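 active means mean replicate inhibition above about 25%, with at least 55% of replicates also reaching it, limit read from the data, passing the limit was not always enough; inconclusive means only one of those two conditions met; inactive means neither condition met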
# Target sequence (Q9H3R0 2-372 limits assumed): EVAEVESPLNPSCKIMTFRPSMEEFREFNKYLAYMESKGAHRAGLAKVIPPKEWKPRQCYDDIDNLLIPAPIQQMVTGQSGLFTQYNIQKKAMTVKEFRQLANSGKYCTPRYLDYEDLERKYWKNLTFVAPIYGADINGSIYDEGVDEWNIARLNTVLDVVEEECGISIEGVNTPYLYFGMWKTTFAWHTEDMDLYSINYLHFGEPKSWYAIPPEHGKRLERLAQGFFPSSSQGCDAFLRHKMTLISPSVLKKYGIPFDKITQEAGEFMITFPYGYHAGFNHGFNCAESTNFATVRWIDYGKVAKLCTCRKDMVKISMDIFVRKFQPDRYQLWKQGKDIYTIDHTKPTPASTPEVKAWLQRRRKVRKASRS
#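 Test system: N-terminal GST-fused human GASC-1 (KDM4C) fragment, residues 2-372; quantity: GASC-1 enzyme at 10 nM final in reaction; dosing: single dose; schedule: 30 min demethylation and 1 h detection at room temperature; signal: LANCE TR-FRET, excitation 340 nm, emissions 618 and 671 nm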
# IDH1 mut inh – blocks human IDH1 R132H reductase activity. diaphorase/resazurin fluorescence, 60 min. inhibition, % at 10 µM. 0.18% of 70,000 active. AID 624101; in the data active means inhibition above about 34%; inconclusive means no clear call, values can overlap the other calls; inactive means below about 11%;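 further: 0% = DMSO and 100% = no enzyme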
# T cruzi growth-1 – inhibitors of T. cruzi proliferation. T. cruzi beta-gal in NIH3T3, GalScreen luminescence, 90 h. inhibition, % at 8.34 µM. 5.9% of 77,000 active;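 active means mean inhibition above about 93%, with at least 55% of replicates each passing it, limit read from the data, passing the limit was not always enough; inconclusive means only one of those two conditions holds; inactive means neither condition holds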
# Pf Dd2 inh – blocks growth of Plasmodium falciparum Dd2 parasites. P. falciparum Dd2 growth, SYBR Green, 72 h; active compounds read low. AID 1159554. activity change, % at 10 µM. 2.3% of 94,000 active; in the data active means activity change below about -80%; inconclusive means no clear call, values can overlap the other calls
# T cruzi growth-2 – Trypanosoma cruzi proliferation inhibition. T. cruzi beta-gal in NIH3T3, GalScreen luminescence, 90 h. 72% of 5,600 active. shares compounds with T cruzi growth-1. inhibition, % at 8.35 µM;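 active means mean replicate inhibition above about 95% and at least 55% of replicates individually reaching it, limit read from the data; inconclusive means only one of the two criteria is met; inactive means neither criterion is met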
# T cruzi growth-3 – inhibitors of T. cruzi proliferation | AID 651740 | 21% of 5,600 active | shares compounds with T cruzi growth-1 | T. cruzi beta-gal in NIH3T3, GalScreen luminescence, 90 h | inhibition, % at 2.09 µM;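 active means mean inhibition above about 95%, with at least 55% of replicates also reaching it, limit read from the data; inconclusive means meets just one of the two conditions; inactive means meets neither condition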;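 further: plate controls were neutral control median for no effect and positive control median for full effect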
# NIH3T3 tox – kills mouse NIH/3T3 fibroblasts. shares compounds with T cruzi growth-1. NIH/3T3 viability, CellTiter-Glo ATP luminescence, 90 h. cytotoxicity (signal decrease), % at 8.35 µM. 14% of 5,600 active;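 active means mean signal decrease across replicates above about 35% based on untreated-well scatter, with enough replicates individually passing, limit read from the data; inconclusive means no rule stated though some were filed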;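 further: 0% = median of neutral control wells and 100% = median of positive control wells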
# NIH3T3 tox 2 – kills mouse NIH/3T3 fibroblasts; inhibition, % at 24.9 µM; shares compounds with T cruzi growth-1; AID 651744; 56% of 5,600 active; NIH/3T3 viability, CellTiter-Glo ATP luminescence, 90 h;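 active means mean loss of cell viability signal at or above a set limit, and enough replicates individually reaching it; inconclusive means meets only the mean limit or only the replicate share; inactive means meets neither condition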;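 further: 0% = median of neutral control wells and 100% = median of positive control wells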
# An asterisk follows results filed as active; ? = inconclusive; · = no result shown; ! = a repeat was not active. A selection: hits, their analogues and other compounds. The true share with any hit is near 5.9%.
SMILES,GASC1 inh,IDH1 mut inh,T cruzi growth-1,Pf Dd2 inh,T cruzi growth-2,T cruzi growth-3,NIH3T3 tox,NIH3T3 tox 2
C[C@@H]1CN([C@@H](C)CO)C(=O)c2cc(NC(=O)C3CCCCC3)ccc2O[C@@H](C)CCCCO[C@H]1CN(C)Cc1ccc(Cl)c(Cl)c1,2,0,88,-80,·,·,·,·
C[C@@H]1CCCCO[C@@H](CN(C)C(=O)Nc2ccccc2)[C@H](C)CN([C@@H](C)CO)C(=O)c2cc(NC(=O)Nc3ccccc3)ccc2O1,-1,0,?,8,89,40,-38,-7
C[C@H](CO)N1C[C@H](C)[C@H](CN(C)C(=O)Nc2cc(F)ccc2F)Oc2cc(-c3cccc(F)c3)ccc2S1(=O)=O,0,0,83,-65,·,·,·,·
COCC#Cc1ccc([C@@H]2[C@@H](CO)N3CCCCN(Cc4cncnc4)C[C@@H]23)cc1,0,·,106*,23,?,-11,7,-1
Cc1cc(C)nc(SCC(=O)Nc2cc([N+](=O)[O-])ccc2C)n1,·,0,·,·,·,·,·,·
COc1ccc(S(=O)(=O)Nc2ccc3c(c2)C(=O)N([C@@H](C)CO)C[C@H](C)[C@@H](CN(C)S(=O)(=O)c2ccc(OC)cc2)OCCCC[C@H](C)O3)cc1,-3,2,?,-78,104*,53,19,-2
O=C(C[C@@H]1CC[C@H]2[C@@H](COC[C@H](O)CN2Cc2ccc(Oc3ccccc3)cc2)O1)Nc1nccs1,-2,·,193*,-67,104*,36,-13,?
C[C@@H]1CN([C@H](C)CO)S(=O)(=O)c2ccc(-c3ccc(C#N)cc3)cc2O[C@H]1CN(C)C(=O)Nc1cc(F)ccc1F,15,·,109*!,-56,78,53,81*,83*
CC(C)NC(=O)N1CCCCN2[C@H](CO)[C@@H](c3ccc(C#Cc4ccccc4)cc3)[C@H]2C1,-2,·,103*,-2,101*,72,23,102*
CN(C)C(=O)c1cccc(-c2ccc([C@H]3[C@@H](CO)N4CCCCN(C(=O)C5CCCC5)C[C@@H]34)cc2)c1,·,·,102*,-5,103*,98*,-23,-26
C[C@H](CO)N1C[C@H](C)[C@@H](CN(C)C(=O)Nc2cc(F)ccc2F)Oc2cc(-c3ccc(C#N)cc3)ccc2S1(=O)=O,-2,·,118*,-58,101*,28,46*,83*
O=C1c2cccc3cccc(c23)C(=O)N1OS(=O)(=O)c1cccc2cccnc12,·,1,·,·,·,·,·,·
Cc1ccc(S(=O)(=O)Nc2ccc3c(c2)C(=O)N([C@@H](C)CO)C[C@@H](C)[C@@H](CN(C)C(=O)Nc2ccc(F)cc2)OCCCC[C@@H](C)O3)cc1,-1,1,105*,-77,104*,64,-3,-16
C[C@@H]1CN([C@H](C)CO)C(=O)c2ccccc2-c2ccccc2CO[C@H]1CN(C)S(=O)(=O)c1cccc(C#N)c1,-1,·,?,-56,48,28,5,22
CS(=O)(=O)N1CCCCN2[C@H](CO)[C@H](c3ccc(C#Cc4ccccn4)cc3)[C@@H]2C1,0,·,113*,-8,89,48,0,12
COc1ccc(S(=O)(=O)N(C)C[C@@H]2Oc3ccc(NC(=O)Cn4cnnn4)cc3C(=O)N([C@H](C)CO)C[C@H]2C)cc1,-1,-4,105*,-24,52,-5,-14,10
C[C@@H]1CN([C@H](C)CO)C(=O)c2c(c3ccccc3n2C)-c2ccccc2CO[C@H]1CN(C)S(=O)(=O)c1ccsc1,-5,-2,107*,-86*,105*,63,-28,2
C[C@@H]1CCCCO[C@@H](CN(C)Cc2ccc(Cl)c(Cl)c2)[C@H](C)CN([C@@H](C)CO)C(=O)c2cc(NC(=O)Nc3ccc4c(c3)OCO4)ccc2O1,-1,·,104,-55,·,·,·,·
C=C(C)[C@@H]1CC=C(/C=N/NC(=O)CCCCCCC(=O)OC)CC1,·,0,·,·,·,·,·,·
CC(NS(=O)(=O)c1ccc(Br)cc1)C(=O)Nc1ccc(Cl)cc1Cl (stereo not given),·,0,·,·,·,·,·,·
O=C(CCCCCC(=O)N/N=C/c1ccoc1)NO,·,0,·,·,·,·,·,·
O=C(CNS(=O)(=O)c1cc(Cl)ccc1Cl)Nc1ccc(Oc2ccccc2)cc1,·,0,·,·,·,·,·,·
CCc1cnc(N2[C@H](C#N)[C@H](c3ccc(-c4cccc(F)c4)cc3)[C@@H]2CO)s1,-3,·,102*,-34,98*,108*,-1,25
COC(=O)c1ccccc1NC(=O)CC1Sc2ccc(C(F)(F)F)cc2NC1=O (stereo not given),·,0,·,·,·,·,·,·
COc1ccc(OC(=O)N(C)C[C@H]2OCc3cn(nn3)CCCC(=O)N([C@H](C)CO)C[C@H]2C)cc1,1,0,22,2,·,·,·,·
SMILES,GASC1 inh,IDH1 mut inh,T cruzi growth-1,Pf Dd2 inh,T cruzi growth-2,T cruzi growth-3,NIH3T3 tox,NIH3T3 tox 2
O=C([C@@H]1[C@@H](CO)[C@@H]2Cn3c(ccc(C4=CCCCC4)c3=O)[C@H]1N2)N1CCC(Cc2ccccc2)CC1,2,·,100*,10,10,18,-21,-21
C[C@@H]1CN([C@@H](C)CO)S(=O)(=O)c2ccc(C3=CCCCC3)cc2O[C@@H]1CN(C)C(=O)C1CCCCC1,9,·,119*,12,105*,93,34,106*
OC[C@H]1[C@@H](c2ccc(C#Cc3ccccc3)cc2)[C@H]2CN(CC3CCOCC3)CCCCN21,-1,·,94,-16,·,·,·,·
OC[C@@H]1[C@@H](c2ccc(C#Cc3ccccc3)cc2)[C@@H]2CN(CC3CCOCC3)CCCCN12,-1,·,?,-47,105*,65,52*,105*
C/C=C/c1ccc([C@H]2[C@H](CO)N3CCCCN(S(=O)(=O)c4cccc(C)c4)C[C@@H]23)cc1,0,·,118*,-10,107*,75,27,105*
N#Cc1ccc(-c2ccc([C@@H]3[C@@H]4CN(S(=O)(=O)c5ccc(-c6ccccc6)cc5)C[C@H]3N4)cc2)cc1,3,·,·,-74,·,·,·,·
O=C(NO)c1ccc(C(=O)N/N=C/c2ccc(-c3ccccc3)cc2)cc1,·,0,·,·,·,·,·,·
CCCNC(=O)[C@H]1[C@H](CO)[C@H]2Cn3c(ccc(-c4cccc(F)c4)c3=O)[C@@H]1N2C(C)=O,0,·,40,8,·,·,·,·
